Article PMC3184254 (Nature Chemical Biology, 2011)
Like-named read-outs stand apart in the source and are kept apart here.

Tests used:
[1] = tested on: MCF7 cells; experiment: Clonogenicity assay, MCF7; assay type: cell-based, human
[2] = target: PRMT1 (Homo sapiens, UniProt Q99873); experiment: BPS Bioscience assay, PRMT1; assay type: biochemical
[3] = target: M1 (Homo sapiens, UniProt P11229); experiment: M1 functional assay; assay type: cell-based
[4] = tested on: MDA-MB-231 cells; experiment: Clonogenicity assay, MDA-MB-231; assay type: cell-based, human
[5] = Solution stability by 1H NMR and LC-MS; assay type: physicochemical; conditions: 10 mM in deuterated DMSO and deuterated H2O (90:10), room temperature, 4 weeks
[6] = tested on: H3K9me2 levels in PC3 cells; experiment: H3K9me2 in-cell western, PC3; assay type: cell-based; conditions: Homo sapiens, PC-3, read-out: IC50 for reduction of H3K9me2 levels
[7] = target: T1, G9a (Homo sapiens, UniProt Q96KQ7); experiment: G9a fluorescence-polarization peptide displacement assay; assay type: binding
T1 sequence (Q96KQ7 1-1210): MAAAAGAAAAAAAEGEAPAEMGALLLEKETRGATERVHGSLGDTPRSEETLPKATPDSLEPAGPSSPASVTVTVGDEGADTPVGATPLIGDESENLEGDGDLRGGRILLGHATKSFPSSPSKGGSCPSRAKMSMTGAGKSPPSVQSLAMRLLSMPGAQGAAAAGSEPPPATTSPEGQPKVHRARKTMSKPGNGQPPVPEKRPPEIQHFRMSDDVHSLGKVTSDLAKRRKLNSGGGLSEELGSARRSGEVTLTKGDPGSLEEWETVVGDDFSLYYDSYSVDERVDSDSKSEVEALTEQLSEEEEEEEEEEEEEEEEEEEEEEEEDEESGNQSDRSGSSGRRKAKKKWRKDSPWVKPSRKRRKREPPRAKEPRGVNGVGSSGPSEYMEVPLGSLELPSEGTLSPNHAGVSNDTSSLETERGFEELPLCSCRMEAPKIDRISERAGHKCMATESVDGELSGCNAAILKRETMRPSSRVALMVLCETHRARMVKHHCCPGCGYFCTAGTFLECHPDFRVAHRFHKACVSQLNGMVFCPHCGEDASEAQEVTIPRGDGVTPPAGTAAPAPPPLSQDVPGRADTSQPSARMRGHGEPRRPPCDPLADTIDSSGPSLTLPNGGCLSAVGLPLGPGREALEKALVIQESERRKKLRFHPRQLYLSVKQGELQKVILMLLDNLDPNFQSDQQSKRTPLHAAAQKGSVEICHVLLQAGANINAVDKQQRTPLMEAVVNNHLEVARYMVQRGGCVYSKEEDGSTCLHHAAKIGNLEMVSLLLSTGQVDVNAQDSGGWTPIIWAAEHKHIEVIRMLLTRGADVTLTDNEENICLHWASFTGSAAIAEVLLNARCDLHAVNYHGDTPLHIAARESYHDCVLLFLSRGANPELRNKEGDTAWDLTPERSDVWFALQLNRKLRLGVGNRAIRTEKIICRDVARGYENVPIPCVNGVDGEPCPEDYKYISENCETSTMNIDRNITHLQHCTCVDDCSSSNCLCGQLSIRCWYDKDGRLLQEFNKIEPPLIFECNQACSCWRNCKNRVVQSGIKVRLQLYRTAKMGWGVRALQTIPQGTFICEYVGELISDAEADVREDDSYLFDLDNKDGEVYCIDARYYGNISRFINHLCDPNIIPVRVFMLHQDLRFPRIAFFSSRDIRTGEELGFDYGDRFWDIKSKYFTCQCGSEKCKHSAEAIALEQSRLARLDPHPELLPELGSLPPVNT

[8] = tested on: retrovirus long terminal repeat and MAGEA2 promoter in mES cells; experiment: Bisulfite sequencing DNA methylation in mES cells; assay type: cell-based, mouse; conditions: after 10 d of treatment
Outline: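 J1 mouse ES cells were grown on 0.1% gelatin in DMEM with 15% ES-qualified FBS, 4 mM L-glutamine, 0.1 mM nonessential amino acids, 1 mM pyruvate, 0.55 mM 2-mercaptoethanol and LIF. They carried a silenced HSC1 retroviral EGFP-puromycin reporter driven by the EF1a promoter.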

[9] = tested on: H3K9me2 levels in J1 mES cells; experiment: Cellular potency; assay type: cell-based; conditions: Mus musculus, 48 h, read-out: IC50 cellular potency
[10] = target: adrenergic α1A receptor (Rattus norvegicus, UniProt P43140); experiment: Ricerca Selectivity Panel, adrenergic α1A; assay type: binding
Sequence of adrenergic α1A receptor (P43140 whole entry): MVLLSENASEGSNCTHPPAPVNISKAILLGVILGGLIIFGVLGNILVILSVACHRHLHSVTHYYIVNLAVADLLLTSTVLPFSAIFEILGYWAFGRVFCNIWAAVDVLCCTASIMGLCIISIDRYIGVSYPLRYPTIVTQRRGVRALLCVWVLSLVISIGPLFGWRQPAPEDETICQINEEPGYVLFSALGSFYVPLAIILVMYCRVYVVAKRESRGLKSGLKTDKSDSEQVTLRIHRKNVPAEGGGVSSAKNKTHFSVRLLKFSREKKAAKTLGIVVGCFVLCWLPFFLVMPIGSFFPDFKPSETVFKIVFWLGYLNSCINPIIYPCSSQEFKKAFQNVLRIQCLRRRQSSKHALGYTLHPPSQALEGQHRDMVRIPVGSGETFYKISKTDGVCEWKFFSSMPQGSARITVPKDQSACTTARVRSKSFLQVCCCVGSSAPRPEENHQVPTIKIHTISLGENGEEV

[11] = tested on: MDA-MB-231 cells; experiment: MTT assay, MDA-MB-231; assay type: cell-based, human; conditions: Homo sapiens, MDA-MB-231, read-out: EC50 cellular toxicity (MTT)
[12] = target: T2, SETD8 (Homo sapiens, UniProt Q9NQR1); experiment: SAHH-coupled assay, SETD8; assay type: biochemical
T2 sequence (Q9NQR1 1-393): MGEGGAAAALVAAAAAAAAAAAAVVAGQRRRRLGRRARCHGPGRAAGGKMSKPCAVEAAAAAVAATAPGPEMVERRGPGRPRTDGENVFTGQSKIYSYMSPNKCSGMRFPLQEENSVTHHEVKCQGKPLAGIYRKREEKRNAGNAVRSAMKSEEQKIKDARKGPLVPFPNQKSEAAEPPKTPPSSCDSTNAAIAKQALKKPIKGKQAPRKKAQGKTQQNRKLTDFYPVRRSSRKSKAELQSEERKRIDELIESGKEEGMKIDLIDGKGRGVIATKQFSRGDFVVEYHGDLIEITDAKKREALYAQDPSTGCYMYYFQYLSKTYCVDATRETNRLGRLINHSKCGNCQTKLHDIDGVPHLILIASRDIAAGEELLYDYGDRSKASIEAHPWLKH
Outline: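 A fluorescence-based coupled assay used S-adenosyl-L-homocysteine hydrolase to follow conversion of cofactor SAM to SAH by the methyltransferase. IC50 values are the average of at least two separate experiments.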

[13] = tested on: J1 mES cells; experiment: SSEA1 pluripotency marker immunostaining, flow cytometry; assay type: cell-based, mouse; conditions: 100 nM
[14] = target: muscarinic M2 receptor (Homo sapiens, UniProt P08172); experiment: Ricerca Selectivity Panel, muscarinic M2; assay type: binding
Sequence of muscarinic M2 receptor (P08172 whole entry): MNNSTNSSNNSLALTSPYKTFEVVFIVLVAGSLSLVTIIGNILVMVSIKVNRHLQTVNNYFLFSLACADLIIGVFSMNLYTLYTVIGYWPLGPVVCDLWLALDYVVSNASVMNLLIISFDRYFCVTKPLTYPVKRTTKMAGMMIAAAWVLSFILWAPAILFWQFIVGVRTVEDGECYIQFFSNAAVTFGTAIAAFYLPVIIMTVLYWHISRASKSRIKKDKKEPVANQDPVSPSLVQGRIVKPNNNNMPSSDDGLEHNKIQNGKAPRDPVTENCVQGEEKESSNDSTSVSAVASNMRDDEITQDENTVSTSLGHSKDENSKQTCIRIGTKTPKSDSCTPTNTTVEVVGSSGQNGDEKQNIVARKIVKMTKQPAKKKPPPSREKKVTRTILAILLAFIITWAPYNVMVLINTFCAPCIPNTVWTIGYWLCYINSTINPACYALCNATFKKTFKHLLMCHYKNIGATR

[15] = target: M2 (Homo sapiens, UniProt P08172); experiment: M2 functional assay; assay type: cell-based
Sequence of M2 (P08172 whole entry): as above

[16] = tested on: H3K9me2 at genomic loci on chr3 and chrX in MCF7 cells; experiment: ChIP-chip with H3K9me2 antibody; assay type: cell-based, human; conditions: 320 nM for 14 d
[17] = target: adrenergic α1B receptor (Rattus norvegicus, UniProt P15823); experiment: Ricerca Selectivity Panel, adrenergic α1B; assay type: binding
Sequence of adrenergic α1B receptor (P15823 whole entry): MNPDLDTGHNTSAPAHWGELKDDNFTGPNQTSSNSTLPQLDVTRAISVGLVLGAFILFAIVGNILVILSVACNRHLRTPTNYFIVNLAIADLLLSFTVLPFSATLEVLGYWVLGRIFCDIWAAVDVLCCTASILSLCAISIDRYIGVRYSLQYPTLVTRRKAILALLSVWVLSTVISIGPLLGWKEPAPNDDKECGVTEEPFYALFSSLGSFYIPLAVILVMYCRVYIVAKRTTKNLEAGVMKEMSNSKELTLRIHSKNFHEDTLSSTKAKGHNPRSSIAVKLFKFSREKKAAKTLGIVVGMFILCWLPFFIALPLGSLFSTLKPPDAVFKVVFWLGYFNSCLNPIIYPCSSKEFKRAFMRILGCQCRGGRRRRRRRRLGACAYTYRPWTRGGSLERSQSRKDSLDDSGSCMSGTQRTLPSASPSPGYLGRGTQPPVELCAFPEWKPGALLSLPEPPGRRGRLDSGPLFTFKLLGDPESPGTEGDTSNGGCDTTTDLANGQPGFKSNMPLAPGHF

[18] = tested on: DNA methylation on chr3 and chrX in MCF7 cells; experiment: DNA methylation microarray analysis, MCF7; assay type: cell-based, human; conditions: 14 d at 70 or 320 nM

Sequence of PRMT1 (Q99873 whole entry, species assumed): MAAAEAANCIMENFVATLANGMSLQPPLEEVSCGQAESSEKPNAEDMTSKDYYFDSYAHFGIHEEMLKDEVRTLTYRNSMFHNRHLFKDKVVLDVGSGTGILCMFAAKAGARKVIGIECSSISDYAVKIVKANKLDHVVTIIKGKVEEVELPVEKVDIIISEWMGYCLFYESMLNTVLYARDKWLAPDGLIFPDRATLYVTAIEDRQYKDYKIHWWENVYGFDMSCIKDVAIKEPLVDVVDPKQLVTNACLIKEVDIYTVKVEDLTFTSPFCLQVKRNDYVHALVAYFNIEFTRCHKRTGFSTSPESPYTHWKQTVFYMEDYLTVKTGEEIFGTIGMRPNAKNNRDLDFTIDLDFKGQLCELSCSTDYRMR
Sequence of M1 (P11229 whole entry): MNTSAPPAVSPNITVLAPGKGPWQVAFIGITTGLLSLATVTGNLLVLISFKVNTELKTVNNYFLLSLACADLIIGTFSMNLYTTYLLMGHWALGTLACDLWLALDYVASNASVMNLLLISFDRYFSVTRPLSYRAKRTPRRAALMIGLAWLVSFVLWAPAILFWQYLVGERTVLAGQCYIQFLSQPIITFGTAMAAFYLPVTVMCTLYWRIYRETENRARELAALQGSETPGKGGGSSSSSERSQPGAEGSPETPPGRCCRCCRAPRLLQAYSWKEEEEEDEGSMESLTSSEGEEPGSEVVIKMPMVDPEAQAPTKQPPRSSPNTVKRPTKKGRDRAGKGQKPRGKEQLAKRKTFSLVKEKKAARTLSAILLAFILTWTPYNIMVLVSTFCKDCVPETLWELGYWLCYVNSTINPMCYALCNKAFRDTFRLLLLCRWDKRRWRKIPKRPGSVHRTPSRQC

## COc1cc2c(NC3CCN(C(C)C)CC3)nc(C3CCCCC3)nc2cc1OCCCN1CCCC1 [UNC0638]
[1]
  clonogenicity: marked concentration-dependent reduction of clonogenicity
[2]
  IC50: > 10000 nM
[2]; assay results from BPS Bioscience
  IC50: inactive
[3]
  IC50: > 10000 nM
[4]
  clonogenicity: much less effect
[5]
  stability in solution: stable
[6]
  IC50: 59 nM
[7]
  displacement of fluorescein-labeled 15-mer H3 peptide (residues 1–15): high efficiency
[8]
  DNA methylation of retrovirus LTR and MAGEA2 promoter: induced DNA hypomethylation in a concentration-dependent manner
[9]
  IC50: 138 nM
[10]
  inhibition at 1 µM: 90%
[11]
  EC50: 11000 nM
[12]
  IC50: > 10000 nM
[12]; SAHH-coupled assay
  IC50: inactive
[13]
  SSEA1+ cells: 97%
[14]
  inhibition at 1 µM: 64%
[15]
  IC50: 480 ± 10 nM
[16]
  genomic regions containing H3K9me2 on chr3 and chrX: significantly fewer genomic regions containing H3K9me2
[17]
  inhibition at 1 µM: 69%
[18]
  total levels of DNA methylation on chr3 and chrX: not altered
